In the array DNA melting data of Ke et al. (doi:10.1101/2024.01.08.574731):

Experiments:
[1] = melting temperature; fluorescence melt of hairpins on a sequencing array, two-state fit, raised by 9.35 °C to match UV melts; conditions: sodium 0.088 M
How it was run: (§1)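 Hairpins were imaged by Cy3 fluorescence on a sequenced MiSeq flow cell with annealed Cy3 and quencher oligos, in 50 mM Na-HEPES pH 8.0, 25 mM NaCl, in 2.5 °C steps up to 60 °C. Bootstrapped two-state fits of normalised signals gave melting temperature and folding enthalpy. Four replicates were combined by inverse variance, and fitted temperatures were raised by 9.35 °C to match UV melts.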

[2] = folding enthalpy; higher = less favourable; fluorescence melt of hairpins on a sequencing array, two-state fit; conditions: sodium 0.088 M
How it was run: as §1

| Sequence | Tm [1] [°C] | folding enthalpy [2] [kcal/mol] |
| --- | --- | --- |
| GCGTAGTCACGC ((((....)))) | 51.5 | -21.2 |
| GCGTATACGAAAGTACGC (((..(((....)))))) | 51.6 | -35.4 |
| GCGTATCCACGC ((((....)))) | 51.7 | -26.4 |
| GCGTATCCGAAAGGACGC (((..(((....)))))) | 50.2 | -27.1 |
| GCGTATCGAAAGATGCGC (((.(((....))).))) | 66.3 | -43.8 |
| GCGTATGGAAACATACAC (.(((((....))))).) | 36.7 | -15.8 |
| GCGTATGTACGC ((((....)))) | 54.8 | -22.4 |
| GCGTATTAACGC ((((....)))) | 53.8 | -22.1 |
| GCGTATTCGAAAGAACGC (((..(((....)))))) | 42.2 | -24.4 |
| GCGTCACGACGC ((((....)))) | 58.6 | -31.7 |
| GCGTCAGCGAAAGCTCGC (((..(((....)))))) | 47.2 | -10.1 |
| GCGTCAGGAAACTGGTGC ((..(((....)))..)) | 41.6 | -27.1 |
| GCGTCCCCGAAAGGGCGC (((..(((....)))))) | 65.2 | -24.3 |
| GCGTCCGAAAGGAGGCGC ((((((....)))..))) | 67.5 | -36.3 |
| GCGTCCGAAAGGATACGC ((((((....)))..))) | 55.5 | -29.2 |
| GCGTCCGAAAGGATCGC ((((((....))).))) | 59.5 | -37.8 |
| GCGTCCGACGC ((((...)))) | 53.9 | -27.1 |
| GCGTCCGGAAACGAACGC ((((.((....)).)))) | 54.7 | -42.8 |
| GCGTCCGGAAACGGGTGC ((..(((....)))..)) | 51.2 | -30.8 |
| GCGTCCTAACGC ((((....)))) | 54.8 | -26.4 |
| GCGTCCTACGC ((((...)))) | 62.5 | -20.2 |
| GCGTCGAAACGC ((((....)))) | 51.3 | -18.4 |
| GCGTCGCGAAAGCAAAGC ((.(.((....)).).)) | 62.6 | -21.3 |
| GCGTCGCGAAAGCAATGC ((.(.((....)).).)) | 43.9 | -21.6 |

| Sequence | Tm [1] [°C] | folding enthalpy [2] [kcal/mol] |
| --- | --- | --- |
| GCGTCGCGAAAGCGTTGC ((..(((....)))..)) | 48.6 | -17.9 |
| GCGTCGCGAAAGCTACGC ((((.((....)).)))) | 66.9 | -29.4 |
| GCGTCGGCGAAAGCCCGC (((..(((....)))))) | 58.7 | -17 |
| GCGTCTAACGC ((((...)))) | 53.3 | -20.6 |
| GCGTCTCACGC ((((...)))) | 56.4 | -23.4 |
| GCGTCTCCGAAAGGACGC (((..(((....)))))) | 56.8 | -33.1 |
| GCGTCTCGAAAGAGCCGC (((.(((....))).))) | 56.5 | -42.6 |
| GCGTCTCGAAAGAGCGC (((.(((....)))))) | 66.8 | -31 |
| GCGTCTGGAAACAAACGC ((((.((....)).)))) | 44.5 | -32.2 |
| GCGTCTGGAAACAGATGC ((.((((....)))).)) | 54.6 | -55.5 |
| GCGTCTGTACGC ((((....)))) | 53.3 | -26.2 |
| GCGTGAACGAAAGTTCGC (((..(((....)))))) | 48.6 | -15.3 |
| GCGTGACGAAAGTCTCGC (((.(((....))).))) | 67.7 | -39.4 |
| GCGTGAGGAAACTCACAC (.(((((....))))).) | 42.3 | -13.8 |
| GCGTGAGGAAACTCGCGC (((.(((....))).))) | 64.8 | -43 |
| GCGTGAGGAAACTTACGC ((((.((....)).)))) | 52 | -33.8 |
| GCGTGATCGAAAGATCGC (((..(((....)))))) | 47.5 | -15.6 |
| GCGTGCCCACGC ((((....)))) | 60.2 | -26.6 |
| GCGTGCGAAAGCAGACGC ((((((....)))..))) | 62.7 | -28.1 |
| GCGTGCGAACGC ((((....)))) | 69 | -18.2 |
| GCGTGCGCGAAAGCGCGC (((..(((....)))))) | 65.1 | -6.87 |
| GCGTGCGGAAACGCATGC ((.((((....)))).)) | 67.4 | -31 |
| GCGTGCTCGAAAGAGCGC (((..(((....)))))) | 51.5 | -10.2 |
| GCGTGGATACGC ((((....)))) | 66.6 | -28.2 |

| Sequence | Tm [1] [°C] | folding enthalpy [2] [kcal/mol] |
| --- | --- | --- |
| GCGTGGCGAAAGCAAGGC ((.(.((....)).).)) | 46.6 | -18.8 |
| GCGTGGCGAAAGCCTGGC ((..(((....)))..)) | 52.4 | -17.4 |
| GCGTGGCGAAAGCCTTGC ((..(((....)))..)) | 48 | -16.4 |
| GCGTGGCGAAAGCTCCGC (((..((....))..))) | 54.8 | -22.1 |
| GCGTGGCGAAAGCTGCGC (((..((....))..))) | 67.9 | -40.4 |
| GCGTGGCGAAAGCTTCGC (((..((....))..))) | 59.5 | -23.6 |
| GCGTGGTCGAAAGACCGC (((..(((....)))))) | 53.2 | -10.9 |
| GCGTGTCGAAAGACCGC (((.(((....)))))) | 67 | -33 |
| GCGTGTGCGAAAGCACGC (((..(((....)))))) | 57.5 | -9.9 |
| GCGTGTTACGC ((((...)))) | 61.6 | -24 |
| GCGTGTTGACGC ((((....)))) | 55 | -23.9 |
| GCGTTAACGAAAGTTCGC (((..(((....)))))) | 46.8 | -29.4 |
| GCGTTACAACGC ((((....)))) | 58.6 | -26.4 |
| GCGTTACCACGC ((((....)))) | 52.8 | -24.2 |
| GCGTTACGACGC ((((....)))) | 56.8 | -25.9 |
| GCGTTAGACGC ((((...)))) | 51.3 | -18.1 |
| GCGTTAGCACGC ((((....)))) | 61.7 | -8.5 |
| GCGTTAGGAAACTAGTGC ((..(((....)))..)) | 25.7 | -11.4 |
| GCGTTAGTACGC ((((....)))) | 51.1 | -19.8 |
| GCGTTATCGAAAGATCGC (((..(((....)))))) | 44.3 | -26.1 |
| GCGTTCAGACGC ((((....)))) | 53.6 | -23.8 |
| GCGTTCCGAAAGGACCGC (((.(((....))).))) | 58.4 | -46.4 |
| GCGTTCCGAAAGGACGC (((.(((....)))))) | 63.3 | -41.9 |
| GCGTTCCGACGC ((((....)))) | 58 | -27.8 |

| Sequence | Tm [1] [°C] | folding enthalpy [2] [kcal/mol] |
| --- | --- | --- |
| GCGTTCGAAAGAACCCGC ((((((....)))..))) | 40.8 | -14.2 |
| GCGTTCGAAAGAAGTCGC ((((((....)))..))) | 37.7 | -26.4 |
| GCGTTCGAAAGAATACGC ((((((....)))..))) | 47.5 | -27.3 |
| GCGTTCGAAAGAATTCGC ((((((....)))..))) | 36.2 | -26.6 |
| GCGTTCGAACGC ((((....)))) | 56.9 | -36 |
| GCGTTGAAACGC ((((....)))) | 53.5 | -20.8 |
| GCGTTGACACGC ((((....)))) | 50.1 | -21.2 |
| GCGTTGACGAAAGTCCGC (((..(((....)))))) | 51.4 | -24.1 |
| GCGTTGCCGAAAGGCCGC (((..(((....)))))) | 55.6 | -16.6 |
| GCGTTGCGAAAGCACGGC ((..(((....)))..)) | 58.9 | -13.6 |
| GCGTTGCGAAAGCACTGC ((..(((....)))..)) | 46.1 | -18.2 |
| GCGTTGCGAAAGCATCGC (((.(((....))).))) | 61.3 | -55.8 |
| GCGTTGCGAAAGCCACGC ((((.((....)).)))) | 66.6 | -36.6 |
| GCGTTGCGAAAGCCTCGC (((..((....))..))) | 58.1 | -18.5 |
| GCGTTGGCGAAAGCCCGC (((..(((....)))))) | 57.3 | -18.8 |
| GCGTTGGGAAACCAATGC ((.((((....)))).)) | 54.3 | -43.2 |
| GCGTTGTACGC ((((...)))) | 65.8 | -19 |
| GCGTTGTGACGC ((((....)))) | 59 | -31.6 |
| GCGTTTAAACGC ((((....)))) | 54.7 | -29.4 |
| GCGTTTCCGAAAGGACGC (((..(((....)))))) | 49.7 | -24.5 |
| GCGTTTCGAAAGAACCGC (((.(((....))).))) | 52.4 | -39.8 |
| GCGTTTCGACGC ((((....)))) | 55.9 | -28.6 |
| GCGTTTGTACGC ((((....)))) | 54.9 | -25.4 |
| GCGTTTTCGAAAGAACGC (((..(((....)))))) | 49.6 | -32 |
